Data reported in ChEMBL document CHEMBL1275272, “Synthesis, characterization and antimicrobial activity of some disubstituted 1,3,4-oxadiazoles carrying 2-(aryloxymethyl)phenyl moiety” (2010).
Values after ≈ are worked out from the molar mass of the structure shown.

How the values were obtained:
Type in all cases: functional
Staphylococcus aureus = assay: Antibacterial activity against Staphylococcus aureus after 16 to 18 hrs by serial dilution method; settings: for MIC: Staphylococcus aureus
Outline: (§1)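 The test compound was dissolved in DMF and serially diluted. A standard drop of the prepared microbial culture was added to each dilution, and tubes were incubated at 37 °C for 16–18 h. MIC was taken as the highest dilution that stayed clear with no visible turbidity.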

Escherichia coli = assay: Antibacterial activity against Escherichia coli after 16 to 18 hrs by serial dilution method; settings: for MIC: Escherichia coli; outline: as §1
Pseudomonas aeruginosa = assay: Antibacterial activity against Pseudomonas aeruginosa after 16 to 18 hrs by serial dilution method; settings: for MIC: Pseudomonas aeruginosa; outline: as §1
Klebsiella pneumoniae = assay: Antibacterial activity against Klebsiella pneumoniae after 16 to 18 hrs by serial dilution method; settings: for MIC: Klebsiella pneumoniae
Talaromyces marneffei = assay: Antifungal activity against Penicillium marneffei after 16 to 18 hrs by serial dilution method; settings: for MIC: Talaromyces marneffei; outline: as §1
[1] = tested on: Trichophyton mentagrophytes; assay: Antifungal activity against Trichophyton mentagrophytes after 16 to 18 hrs by serial dilution method; settings: for MIC: Trichophyton mentagrophytes
Aspergillus flavus = assay: Antifungal activity against Aspergillus flavus after 16 to 18 hrs by serial dilution method; settings: for MIC: Aspergillus flavus; outline: as §1
Aspergillus fumigatus = assay: Antifungal activity against Aspergillus fumigatus after 16 to 18 hrs by serial dilution method; settings: for MIC: Aspergillus fumigatus

SMILES	MIC (Staphylococcus aureus)	MIC (Escherichia coli)	MIC (Pseudomonas aeruginosa)	MIC (Klebsiella pneumoniae)	MIC (Talaromyces marneffei)	MIC [1]	MIC (Aspergillus flavus)	MIC (Aspergillus fumigatus)	inhibition zone (IZ) (Staphylococcus aureus)	inhibition zone (IZ) (Escherichia coli)	inhibition zone (IZ) (Pseudomonas aeruginosa)	inhibition zone (IZ) (Klebsiella pneumoniae)	inhibition zone (IZ) (Talaromyces marneffei)	inhibition zone (IZ) [1]	inhibition zone (IZ) (Aspergillus flavus)	inhibition zone (IZ) (Aspergillus fumigatus)
Cc1ccc(OCc2ccccc2-c2nnc(-c3ccccc3)o2)cc1	25 µg/mL (≈ 73 µM)	25 µg/mL (≈ 73 µM)	25 µg/mL (≈ 73 µM)	25 µg/mL (≈ 73 µM)	25 µg/mL (≈ 73 µM)	25 µg/mL (≈ 73 µM)	25 µg/mL (≈ 73 µM)	25 µg/mL (≈ 73 µM)	<10 mm	<10 mm	<10 mm	<10 mm	<10 mm	<10 mm	<10 mm	<10 mm
S=c1oc(-c2ccccc2COc2ccc(Cl)cc2)nn1CN1CCOCC1	12.5 µg/mL (≈ 29.9 µM)	12.5 µg/mL (≈ 29.9 µM)	12.5 µg/mL (≈ 29.9 µM)	12.5 µg/mL (≈ 29.9 µM)	12.5 µg/mL (≈ 29.9 µM)	12.5 µg/mL (≈ 29.9 µM)	12.5 µg/mL (≈ 29.9 µM)	12.5 µg/mL (≈ 29.9 µM)	11 mm	11 mm	11 mm	11 mm	11 mm	11 mm	11 mm	11 mm
Cc1cccc(OCc2ccccc2-c2nnc(SCc3ccc(Cl)cc3)o2)c1	12.5 µg/mL (≈ 29.6 µM)	12.5 µg/mL (≈ 29.6 µM)	12.5 µg/mL (≈ 29.6 µM)	12.5 µg/mL (≈ 29.6 µM)	12.5 µg/mL (≈ 29.6 µM)	12.5 µg/mL (≈ 29.6 µM)	12.5 µg/mL (≈ 29.6 µM)	12.5 µg/mL (≈ 29.6 µM)	11 mm	11 mm	11 mm	11 mm	11 mm	11 mm	11 mm	11 mm

Now from value to compound, other results behind:

MIC (Staphylococcus aureus)	MIC (Escherichia coli)	MIC (Pseudomonas aeruginosa)	MIC (Klebsiella pneumoniae)	MIC (Talaromyces marneffei)	MIC [1]	MIC (Aspergillus flavus)	MIC (Aspergillus fumigatus)	SMILES	inhibition zone (IZ) (Staphylococcus aureus)	inhibition zone (IZ) (Escherichia coli)	inhibition zone (IZ) (Pseudomonas aeruginosa)	inhibition zone (IZ) (Klebsiella pneumoniae)	inhibition zone (IZ) (Talaromyces marneffei)	inhibition zone (IZ) [1]	inhibition zone (IZ) (Aspergillus flavus)	inhibition zone (IZ) (Aspergillus fumigatus)
25 µg/mL (≈ 55.3 µM)	25 µg/mL (≈ 55.3 µM)	25 µg/mL (≈ 55.3 µM)	25 µg/mL (≈ 55.3 µM)	25 µg/mL (≈ 55.3 µM)	25 µg/mL (≈ 55.3 µM)	25 µg/mL (≈ 55.3 µM)	25 µg/mL (≈ 55.3 µM)	Cc1cccc(OCc2ccccc2-c2nn(CNc3cc(C)ccc3Cl)c(=S)o2)c1	<10 mm	<10 mm	<10 mm	<10 mm	<10 mm	<10 mm	<10 mm	<10 mm
12.5 µg/mL (≈ 33.7 µM)	12.5 µg/mL (≈ 33.7 µM)	12.5 µg/mL (≈ 33.7 µM)	12.5 µg/mL (≈ 33.7 µM)	12.5 µg/mL (≈ 33.7 µM)	12.5 µg/mL (≈ 33.7 µM)	12.5 µg/mL (≈ 33.7 µM)	6.25 µg/mL (≈ 16.9 µM)	Cc1cccc(OCc2ccccc2-c2nnc(-c3cc(C)cc(C)c3)o2)c1	11 mm	11 mm	11 mm	11 mm	11 mm	11 mm	11 mm	16 mm
25 µg/mL (≈ 46.8 µM)	25 µg/mL (≈ 46.8 µM)	25 µg/mL (≈ 46.8 µM)	25 µg/mL (≈ 46.8 µM)	25 µg/mL (≈ 46.8 µM)	25 µg/mL (≈ 46.8 µM)	25 µg/mL (≈ 46.8 µM)	25 µg/mL (≈ 46.8 µM)	Cc1ccc(OCc2ccccc2-c2nn(CNc3ccc(Cl)cc3C(=O)C(F)(F)F)c(=S)o2)cc1	<10 mm	<10 mm	<10 mm	<10 mm	<10 mm	<10 mm	<10 mm	<10 mm
25 µg/mL (≈ 55.3 µM)	25 µg/mL (≈ 55.3 µM)	25 µg/mL (≈ 55.3 µM)	25 µg/mL (≈ 55.3 µM)	25 µg/mL (≈ 55.3 µM)	25 µg/mL (≈ 55.3 µM)	25 µg/mL (≈ 55.3 µM)	25 µg/mL (≈ 55.3 µM)	Cc1ccc(Cl)c(NCn2nc(-c3ccccc3COc3ccccc3C)oc2=S)c1	<10 mm	<10 mm	<10 mm	<10 mm	<10 mm	<10 mm	<10 mm	<10 mm
